Results taken from ChEMBL document CHEMBL3576843, “Neopetrocyclamines A and B, polycyclic diamine alkaloids from the sponge Neopetrosia cf exigua” (2015).

Experiments:
Assay type in all cases: functional
A498 = experiment: Cytotoxicity against human A498 cells after 48 hrs by XTT assay; conditions: A498, 48 h
In short: (§1)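 Cells seeded at 5000/well in medium lacking phenol red and antibiotics, allowed 60 min to attach, then compound dilutions or DMSO solvent control added. Incubated 48 h with compound; viability measured by XTT proliferation assay per kit protocol; growth inhibition expressed as GI50.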

SF-295 = experiment: Cytotoxicity against human SF295 cells after 48 hrs by XTT assay; conditions: SF-295, 48 h; in short: as §1
UO-31 = experiment: Cytotoxicity against human UO31 cells after 48 hrs by XTT assay; conditions: UO-31, 48 h; in short: as §1

Row | Compound | GI50 (A498) | GI50 (SF-295) | GI50 (UO-31)
1 | C1=C/[C@H]2[C@@H]3CCCC[C@H]3C[C@H]2NCCCN[C@@H]2C[C@@H]3CCCC[C@H]3[C@@H]2/C=C/1 | 2.9 µM | 0.8 µM | 3 µM
2 | C1=C[C@H]2/C=C/CCCCC/C=C\CCN3C=[N+](CCC3)C[C@H]2[C@@H]2CCCC[C@@H]12 | > 20 µM | > 20 µM | > 20 µM
3 | C1=C[C@H]2/C=C/CCCCC/C=C\CCNCCCNC[C@H]2[C@@H]2CCCC[C@@H]12 | > 20 µM | > 20 µM | > 20 µM
4 | C1=C/[C@H]2[C@@H]3CCCC[C@H]3C[C@@H]2NCCCN[C@@H]2C[C@@H]3CCCC[C@H]3[C@@H]2/C=C/1 [HALICLONADIAMINE] | 5.9 µM | 6.3 µM | 8 µM
